Screening results (PubChem)
Compounds with a hit are over-represented: about 4.6% of the library has one in this group of screens.
NALP3 yeast inh – blocks the NALP3 inflammasome reconstituted in yeast. Yeast reconstituted NLRP3/ASC/caspase-1, beta-gal luminescence, 24 h. inhibition, % at 10 µM. hit rate 0.39% among 330,000. AID 2825;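 active = inhibition of 50% or more; inactive = inhibition below 50%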;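 also: plate controls were induced DMSO wells for no effect and uninduced yeast grown without galactose for full effect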
PolyA inhibitor – inhibitors of polyadenylation in S. cerevisiae; S. cerevisiae SKY197-pL101 polyadenylation reporter, beta-gal luminescence; efflux-impaired pdr1/pdr3 knockout yeast; score 100 = 6 SD above DMSO; activity score, % at 12 µM; hit rate 0.02% among 300,000; AID 1875;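 active = lowest replicate activity score at least 50, where 100 means six control SD above control mean; inconclusive = lowest score under 50 but half or more replicates reach 50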;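 also: yeast exposed to compound for 9 h at 30 °C; higher score means more reporter readthrough which indicates perturbed polyadenylation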
ALR H2O2 inh – inhibitors of human sulfhydryl oxidase ALR; P55789; purified ALR, DTT oxidation, H2O2 HRP-luminol luminescence; inhibition, % (test concentration not listed); hit rate 3.8% among 290,000; AID 485317;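 active = mean replicate inhibition above about 79%, with every replicate also reaching it, limit read from the data; inconclusive = only one of the two criteria met; inactive = mean below limit and not every replicate reaching it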
Target sequence (P55789 whole entry, looked up): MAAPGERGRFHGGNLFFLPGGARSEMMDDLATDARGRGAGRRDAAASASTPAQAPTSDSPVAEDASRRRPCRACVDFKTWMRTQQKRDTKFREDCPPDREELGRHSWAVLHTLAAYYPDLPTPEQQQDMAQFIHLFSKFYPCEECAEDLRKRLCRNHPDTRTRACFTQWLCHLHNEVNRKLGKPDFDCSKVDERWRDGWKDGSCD
Arrestin-AP2 inh – blocks beta-arrestin peptide binding to AP2 adaptin; FITC-arrestin peptide / GST-AP2 beads, flow cytometry; AP2 beta2 appendage carries R879A mutation; inhibition, % at 10 µM; hit rate 0.31% among 340,000; AID 504490;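 active = inhibition above a set limit, near 3 SD of compounds lacking own fluorescence, cut at about 54% in these data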;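 also: plate controls were DMSO wells for no effect and 5 µM unlabelled arrestin peptide for full effect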
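System: GST-AP2 R879A glutathione beads | Also added: FITC-arrestin peptide, 50 nM | Times: 12 min plus 1 h, RT | Signal: Bead flow cytometry, FITC channel | Buffer or medium: PBS with 0.05% Tween 20 and 0.1% BSA | Read-out basis: Percent drop in bead-associated FITC signal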
DSG3 Ab inh – inhibitors of pemphigus antibody binding to human desmoglein-3; DSG3-coupled beads, scFv-anti-DSG3-GFP binding, flow cytometry; hits give low values; P32926; binding (percent of control), % at 10 µM; hit rate 0.48% among 310,000;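 active = binding more than 3 SD below its plate's average and above zero; inconclusive = below that plate limit but binding exactly zero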;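 also: hits lower antibody fragment binding to DSG3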
NALP1 inh – NALP1 inhibition. hit rate 0.61% among 280,000. S. cerevisiae NALP1/ASC/caspase-1 growth, X-gal OD620, 72 h. AID 2071. inhibition, % at 10 µM; in the data active = inhibition mostly above about 24%, no sharp cut-off; inactive = mostly below about 32%
Starred values were filed as active, the others as inactive; ? = inconclusive; nt = not tested or not shown.

SMILES | NALP3 yeast inh | PolyA inhibitor | ALR H2O2 inh | Arrestin-AP2 inh | DSG3 Ab inh | NALP1 inh
N#Cc1c(-c2ccco2)nc(SCc2ccc(F)cc2)[nH]c1=O | -6 | -3 | -13 | 5 | 105 | -4
COc1cc(N=Cc2c(CO)cnc(C)c2O)cc(OC)c1OC | 18 | -1 | 99* | -6 | 94 | 1
COc1ccc2c(/C=N/Nc3ccc(C(=O)O)cc3)c[nH]c2c1 | 19 | 6 | 88* | -20 | 99 | 7
COc1ccc(N2CCN(C(=O)CSc3nnnn3C3CC3)CC2)cc1 | 14 | nt | 87* | -6 | 93 | nt
C/C(=N\NC(=O)Cc1ccc(F)cc1)c1ccc(O)cc1 | 2 | -14 | 99* | 23 | 96 | 24
Oc1ccc(O)c(/C(=N/Nc2ccccc2)c2ccccc2)c1 | 5 | -16 | nt | nt | nt | 42*
O=C(O)C1Cc2ccccc2CN1S(=O)(=O)c1ccccc1 (stereo unspecified) | -12 | 0 | -2 | 6 | 102 | nt
Cc1oc(-c2ccc(Cl)cc2)nc1CS(=O)CC(=O)NCCCN1CCOCC1 (stereo unspecified) | -2 | -6 | 99* | -22 | ? | 20
CCc1ccc(/C=C/C(=O)c2cc(Br)ccc(=O)c2O)cc1 | 15 | 5 | 36 | 3 | 98 | 17
COc1ccc(CN2C(=O)C(CC(=O)NCC3CCCCC3)CC(C(=O)N(C(C)C)C(C)C)=C2C)cc1 (stereo unspecified) | nt | nt | nt | nt | 102 | nt
O=C1NC(=O)C2C3OC(C(Br)C3Br)C12 (stereo unspecified) | nt | nt | nt | nt | 95 | nt
Cc1cccc(-n2c(O)c(C=Nc3cc(O)ccc3C)c3ccccc3c2=O)n1 | 13 | -6 | nt | -4 | 106 | -15
Nc1ccccc1OCCOc1ccccc1N | 1 | 13 | 8 | 31 | 97 | -1
O=C(NCC(=O)N1CCN(c2ccccc2O)CC1)c1ccco1 | -8 | 4 | 90* | 19 | 103 | 3
COc1ccc(CNc2ccc(C)c(C)c2)cc1 | 12 | 4 | 36 | 24 | nt | 15
CC(=O)Nc1cccc(NC(=O)c2ccc(C(=O)Nc3cccc(NC(C)=O)c3)nc2)c1 | 12 | 12 | -13 | -1 | 110 | 6
Nc1n[nH]c(N)c1N=Nc1ccccc1 | -5 | 9 | 95* | 15 | 102 | -17
COC(=O)c1ccc(NC(=O)CSc2nn3c(=O)c(C)nnc3s2)cc1 | 21 | 2 | 93* | 14 | nt | -4
CCN(CCCNC(=O)C1CCC(=O)N1Cc1ccc(F)cc1)c1cccc(C)c1 (stereo unspecified) | -8 | 17 | 99* | -5 | 105 | 2
O=C(NCc1nnnn1-c1ccc(F)c(F)c1)c1cc2ccccc2o1 | 13 | -4 | 0 | -5 | 103 | nt
COc1ccc(N)cc1C#N | -7 | 31 | -64 | -5 | 103 | 0
Cc1cccc2nc(-c3ccco3)c(Nc3ccc4c(c3)OCCO4)n12 | 2 | 7 | 95* | 1 | 96 | -1
COc1ccc(CSc2nc(C)[nH]c2[N+](=O)[O-])cc1[N+](=O)[O-] | 18 | 20 | 100* | 6 | nt | nt
CSc1ncc(Cl)c(C(=O)Nc2cccc(C)c2)n1 | 14 | -1 | 2 | 13 | 95 | 14
Cc1oc(-c2ccc(Cl)cc2)nc1CN1CCCC(C(=O)NC2CC2)C1 (stereo unspecified) | 5 | 5 | -4 | 26 | 108 | 11
SMILES | NALP3 yeast inh | PolyA inhibitor | ALR H2O2 inh | Arrestin-AP2 inh | DSG3 Ab inh | NALP1 inh
CCC(C)N(C(=O)c1csnn1)C(C(=O)NC1CCCC1)c1ccccc1F (stereo unspecified) | -3 | -21 | -11 | -2 | nt | 24
CC(C)CN1CCN(Cc2nc(C(C)C)cs2)CC1CCO (stereo unspecified) | 11 | 11 | -2 | -63 | -8.8* | 3
COc1cc(/C=N/n2nnnc2N)ccc1O | -4 | 3 | 99* | -5 | 95 | -6
COc1cc(/C=C2\C(=O)NN(c3ccccc3)C2=O)ccc1OCC(N)=O | 12 | 15 | 96* | nt | nt | 5
O=C1Nc2ccccc2N(O)N1c1cc(-c2cccc(Cl)c2)no1 | 5 | -16 | 79* | 11 | nt | 3
Cn1c(CSc2nc3ccccc3s2)nc2ccccc21 | 36 | 1 | nt | 1 | 98 | 39
COc1cc(/C=C/C(=O)OCC(=O)Nc2ccccc2Sc2ccc(Cl)cc2)ccc1O | 4 | -5 | 91* | -6 | 98 | 30
O=C(NC1CCCCC1)C(c1ccccc1)N(C(=O)c1csnn1)C1CC1 (stereo unspecified) | 19 | 4 | -8 | -6 | 114 | 14
Cc1cc(C(=O)Nc2ccc(S(=O)(=O)Nc3onc(C)c3C)cc2)c(C)o1 | 1 | 13 | 84* | 2 | 96 | 17
O=c1cc(O)nc(SCc2ccccc2)n1-c1ccc(Cl)cc1 | 14 | -9 | 98* | -11 | 120 | 2
O=c1[nH]n2c(=O)c3c([nH]c2c1N=Nc1cccc(C(F)(F)F)c1)CCCC3 | 16 | 0 | 97* | 24 | nt | 1
CCC/C(O)=C1\C(=O)CC(C)(C)CC1=Nc1ccccc1O | -1 | -8 | 87* | -1 | 97 | -10
O=C(N/N=C/c1ccc([N+](=O)[O-])cc1)c1[nH]ncc1Br | 19 | -6 | 1 | 19 | 59* | 12
Cc1c(O)cc2c(c1O)C(=O)CC(c1ccc(O)cc1)O2 (stereo unspecified) | 12 | -12 | 13 | 20 | 77* | -5
Nc1nc(N)nc(-c2cc([N+](=O)[O-])ccc2O)n1 | 12 | nt | -9 | 19 | 92 | nt
CCS(=O)(=O)c1ccc2oc(Nc3cccc(OC)c3)nc2c1 | -52 | -20 | 97* | 13 | 102 | 8
CC(C)Cn1c(N)c(C(=O)COC(=O)c2nccnc2N)c(=O)n(C)c1=O | 13 | nt | nt | 19 | nt | nt
CNC(=S)N/N=C/c1ccc(-c2cc([N+](=O)[O-])ccc2Cl)o1 | 4 | -22 | -1 | 1 | -12* | 16
CCCCCN(C(=O)CCC(=O)OC(C)C(=O)c1ccccc1)c1c(N)n(CCCC)c(=O)[nH]c1=O (stereo unspecified) | 21 | 0 | 6 | -4 | 91 | nt
CC1CCN(CCOc2ccc(OCc3ccccc3)cc2)CC1 | 35 | -5 | 5 | 10 | 100 | 49*
NC(=O)C1=CC2C3C=CC2(O)C(=O)OC3O1 (stereo unspecified) | nt | nt | nt | -21 | 89 | nt
Cc1ccc(Nc2c([N+](=O)[O-])ccc3nonc23)cc1C | -14 | -22 | -15 | 11 | 103 | 4
Cc1ccc(N(CC(=O)NCc2ccco2)C(=O)CCC(=O)Nc2ccccn2)c(C)c1 | 34 | 2 | 4 | 7 | nt | 17
CCOC(=O)c1c(-c2cccs2)csc1NC(C)=O | -1 | -12 | -3 | 13 | 94 | 20
